Experimental data from ChEMBL document CHEMBL1255494, “In vivo comparison of the pharmacodynamic targets for echinocandin drugs against Candida species” (Antimicrob Agents Chemother, 2010).
≈ marks a conversion by molar mass, not a printed value. *1 amine or outer side, *2 acyl side, *3 side chain or, on linkers, in order; H or OH if unused. Where a SMILES comes first, the peptide text is derived from it. Bridges are numbered along the chain shown (N, C = ends). [ ]: non-standard residue; d: D form. The star is where a group is joined. hTyr(3S-OH,4S-OH,3'-OSO3H) = N[C@H](C(=O)O)[C@H](O)[C@@H](O)c1ccc(O)c(OS(=O)(=O)O)c1; Orn(4R-OH,5R-OH) = O=C([C@H](C[C@@H](O)[C@@H](O)N[*:3])N[*:1])[*:2]; Pro(3S-OH,4S-Me) = C[C@H]1CN[C@H](C(=O)O)[C@H]1O; X1 = CCCCCOc1ccc(-c2cc(-c3ccc(C(=O)*)cc3)no2)cc1; Gln(3R-OH) = NC(=O)C[C@@H](O)[C@H](N)C(=O)O; Hyp = O=C(O)[C@@H]1C[C@@H](O)CN1

What was measured:
[1] = test system: Mus musculus; assay: Protein binding in Candida albicans infected neutropenic ICR Swiss mouse at 80 mg/kg, ip; type: ADME, organism-based; set-up: dose 80 mg/kg, route intraperitoneal; details: in vivo
[2] = Ratio of AUC (0 to 24 hrs) in Candida albicans infected neutropenic ICR Swiss mouse to MIC for Candida albicans at static dose after 24 hrs; type: functional
Procedure, shortened: (§1)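 Neutropenic mice were infected iv and treated 2 h later. Four to six ip dose levels (0.078–160 mg/kg) were given every 24 h for 4 days, 3 mice per regimen. Kidney CFU were counted at 96 h. A sigmoid dose-effect model gave the static and 1-log-kill doses relative to burden at therapy start.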

[3] = Ratio of AUC (0 to 24 hrs) in Candida glabrata infected neutropenic ICR Swiss mouse to MIC for Candida glabrata at static dose after 24 hrs; type: functional; procedure, shortened: as §1
[4] = Ratio of AUC (0 to 24 hrs) in Candida parapsilosis infected neutropenic ICR Swiss mouse to MIC for Candida parapsilosis at static dose after 24 hrs; type: functional; procedure, shortened: as §1
[5] = Ratio of fAUC (0 to 24 hrs) in Candida albicans infected neutropenic ICR Swiss mouse to MIC for Candida albicans at static dose after 24 hrs; type: functional
[6] = Ratio of fAUC (0 to 24 hrs) in Candida parapsilosis infected neutropenic ICR Swiss mouse to MIC for Candida parapsilosis at static dose after 24 hrs; type: functional
[7] = Ratio of AUC (0 to 24 hrs) in Candida glabrata infected neutropenic ICR Swiss mouse to MIC for Candida glabrata at 1 log kill dose after 24 hrs; type: functional; procedure, shortened: as §1
[8] = Ratio of fAUC (0 to 24 hrs) in Candida albicans infected neutropenic ICR Swiss mouse to MIC for Candida albicans at 1 log kill dose after 24 hrs; type: functional
[9] = Ratio of fAUC (0 to 24 hrs) in Candida glabrata infected neutropenic ICR Swiss mouse to MIC for Candida glabrata at 1 log kill dose after 24 hrs; type: functional
[10] = Ratio of fAUC (0 to 24 hrs) in Candida parapsilosis infected neutropenic ICR Swiss mouse to MIC for Candida parapsilosis at 1 log kill dose after 24 hrs; type: functional
[11] = test system: Nakaseomyces glabratus; assay: Fungistatic activity against Candida glabrata infected in neutropenic ICR Swiss mouse after 24 hrs; type: functional
Procedure, shortened: (§2)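 Female ICR Swiss mice, neutropenic via cyclophosphamide s.c. (150 mg/kg day −4, 100 mg/kg day −1 and day +2), infected by tail-vein injection of clinical isolates 2 h before therapy. Intraperitoneal dosing every 24 h for 4 days, 4–6 dose levels from 0.078 to 160 mg/kg, 3 mice per regimen. Kidney CFU counted at 96 h. Sigmoid dose-effect fit gives static dose and 1 log kill dose relative to burden at start of therapy.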

[12] = test system: Candida parapsilosis; assay: Antifungal activity against Candida parapsilosis infected in ICR Swiss mouse assessed log reduction in bacterial count […]; type: functional; procedure, shortened: as §2
[13] = test system: Candida albicans; assay: Antifungal activity against Candida albicans infected in ICR Swiss mouse; type: functional; procedure, shortened: as §2
[14] = test system: Candida parapsilosis; assay: Antifungal activity against Candida parapsilosis infected in ICR Swiss mouse; type: functional; procedure, shortened: as §2
[15] = test system: Candida albicans; assay: Antifungal activity against Candida albicans 98-17 after 24 hrs; type: functional; details: 98-17, 24 h
Procedure, shortened: (§3)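 MICs by CLSI M27-A3 broth dilution in RPMI 1640, inoculum 0.5 × 10³ to 2.5 × 10³ cells/ml, 35°C. Read visually at 24 h as the lowest concentration giving ≥50% growth reduction versus control. Run on three occasions in duplicate and reported as the mean. C. krusei ATCC 6258 and C. parapsilosis ATCC 22019 served as QC strains.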

[16] = test system: Candida albicans; assay: Antifungal activity against Candida albicans 580 after 24 hrs; type: functional; details: Candida albicans, 580, 24 h
Procedure, shortened: (§4)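 Broth microdilution per CLSI M27-A3 in RPMI 1640; inoculum 0.5 × 10³ to 2.5 × 10³ cells/ml, 35°C. […] Three separate occasions in duplicate, mean reported; C. krusei ATCC 6258 and C. parapsilosis ATCC 22019 as daily QC.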

[17] = test system: Candida albicans; assay: Antifungal activity against Candida albicans K1 after 24 hrs; type: functional; details: K1, 24 h; procedure, shortened: as §4
[18] = test system: Candida albicans; assay: Antifungal activity against Candida albicans 570 after 24 hrs; type: functional; details: Candida albicans, 570, 24 h; procedure, shortened: as §3
[19] = test system: Nakaseomyces glabratus; assay: Antifungal activity against Candida glabrata 513 after 24 hrs; type: functional; details: Nakaseomyces glabratus, 513, 24 h; procedure, shortened: as §4
[20] = test system: Nakaseomyces glabratus; assay: Antifungal activity against Candida glabrata 33609 after 24 hrs; type: functional; details: Nakaseomyces glabratus, 33609, 24 h; procedure, shortened: as §4
[21] = test system: Nakaseomyces glabratus; assay: Antifungal activity against Candida glabrata 33616 after 24 hrs; type: functional; details: Nakaseomyces glabratus, 33616, 24 h; procedure, shortened: as §3
[22] = test system: Nakaseomyces glabratus; assay: Antifungal activity against Candida glabrata 35315 after 24 hrs; type: functional; details: Nakaseomyces glabratus, 35315, 24 h; procedure, shortened: as §3
[23] = test system: Nakaseomyces glabratus; assay: Antifungal activity against Candida glabrata 34341 after 24 hrs; type: functional; details: Nakaseomyces glabratus, 34341, 24 h; procedure, shortened: as §3
[24] = test system: Candida metapsilosis; assay: Antifungal activity against Candida metapsilosis 20463.02 after 24 hrs; type: functional; details: Lodderomyces metapsilosis, 20463.02, 24 h; procedure, shortened: as §3
[25] = test system: Candida parapsilosis; assay: Antifungal activity against Candida parapsilosis 20450.096 after 24 hrs; type: functional; details: Lodderomyces parapsilosis, 20450.096, 24 h; procedure, shortened: as §3
[26] = test system: Candida parapsilosis; assay: Antifungal activity against Candida parapsilosis 20477.078 after 24 hrs; type: functional; details: Lodderomyces parapsilosis, 20477.078, 24 h; procedure, shortened: as §3
[27] = test system: Candida parapsilosis; assay: Antifungal activity against Candida parapsilosis 20385.079 after 24 hrs; type: functional; details: Lodderomyces parapsilosis, 20385.079, 24 h; procedure, shortened: as §3
[28] = test system: Candida parapsilosis; assay: Antifungal activity against Candida parapsilosis 20477.048 after 24 hrs; type: functional; details: Lodderomyces parapsilosis, 20477.048, 24 h; procedure, shortened: as §3
[29] = test system: Candida parapsilosis; assay: Antifungal activity against Candida parapsilosis 20562.03 after 24 hrs; type: functional; details: Lodderomyces parapsilosis, 20562.03, 24 h; procedure, shortened: as §3
[30] = test system: Candida parapsilosis; assay: Antifungal activity against Candida parapsilosis 20553.009 after 24 hrs; type: functional; details: Lodderomyces parapsilosis, 20553.009, 24 h; procedure, shortened: as §3
[31] = test system: Candida parapsilosis; assay: Antifungal activity against Candida parapsilosis 20489.085 after 24 hrs; type: functional; details: Lodderomyces parapsilosis, 20489.085, 24 h; procedure, shortened: as §4
[32] = test system: Candida parapsilosis; assay: Antifungal activity against Candida parapsilosis 20511.092 after 24 hrs; type: functional; details: Lodderomyces parapsilosis, 20511.092, 24 h; procedure, shortened: as §3
[33] = test system: Candida orthopsilosis; assay: Antifungal activity against Candida orthopsilosis 20577.055 after 24 hrs; type: functional; details: Lodderomyces orthopsilosis, 20577.055, 24 h; procedure, shortened: as §3
[34] = test system: Candida parapsilosis; assay: Antifungal activity against Candida parapsilosis 20519.069 after 24 hrs; type: functional; details: Lodderomyces parapsilosis, 20519.069, 24 h; procedure, shortened: as §3
[35] = AUC (0 to 24 hrs) in Candida albicans infected neutropenic ICR Swiss mouse at 80 mg/kg, ip; type: ADME, organism-based; set-up: time < 24 hr, dose 80 mg/kg, route intraperitoneal; details: plasma
Procedure, shortened: (§5)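 Neutropenic female ICR Swiss mice (cyclophosphamide sc at 150 mg/kg on day −4, 100 mg/kg on day −1 and day +2) infected iv via tail vein with Candida; single ip doses of 5, 20 or 80 mg/kg. Serum drawn from 3 mice per time point at eight time points and assayed by microbiologic assay (C. albicans K1) or […]. Noncompartmental analysis; AUC by trapezoidal rule.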

[36] = AUC (0 to 24 hrs) in Candida albicans infected neutropenic ICR Swiss mouse at 20 mg/kg, ip; type: ADME, organism-based; set-up: time < 24 hr, dose 20 mg/kg, route intraperitoneal; details: plasma; procedure, shortened: as §5

CCCCCOc1ccc(-c2cc(-c3ccc(C(=O)N[C@H]4C[C@@H](O)[C@@H](O)NC(=O)[C@@H]5[C@@H](O)[C@@H](C)CN5C(=O)[C@H]([C@H](O)CC(N)=O)NC(=O)[C@H]([C@H](O)[C@@H](O)c5ccc(O)c(OS(=O)(=O)O)c5)NC(=O)[C@@H]5C[C@@H](O)CN5C(=O)[C@H]([C@@H](C)O)NC4=O)cc3)no2)cc1 [MICAFUNGIN] (X1-[Orn(4R-OH,5R-OH)]T[Hyp][hTyr(3S-OH,4S-OH,3'-OSO3H)][Gln(3R-OH)][Pro(3S-OH,4S-Me)]; lactam 1-C)
Activity [1]: 99.75% | Ratio [2]: 5299 | Ratio [3]: 1542 | Ratio [4]: 1981 | Ratio [5]: 12.7 | Ratio [6]: 4.95 | Ratio [7]: 3778 | Ratio [8]: 25.2 | Ratio [9]: 9.45 | Ratio [10]: 7.73 | Activity [11]: 2.47 mg/kg | Activity [12]: 55.8 mg/kg | Emax [13]: 7.2 log10 CFU/kidneys | ED50 ([13]; Candida albicans): 18.9 mg/kg | Emax [14]: 4.8 log10 CFU/kidneys | ED50 ([14]; Lodderomyces parapsilosis): 2.6 mg/kg | MIC [15]: 0.03 µg/mL (≈ 0.0236 µM) | MIC [16]: 0.008 µg/mL (≈ 0.0063 µM) | MIC [17]: 0.016 µg/mL (≈ 0.0126 µM) | MIC [18]: 0.02 µg/mL (≈ 0.0157 µM) | MIC [19]: 0.016 µg/mL (≈ 0.0126 µM) | MIC [20]: 0.016 µg/mL (≈ 0.0126 µM) | MIC [21]: 0.25 µg/mL (≈ 0.197 µM) | MIC [22]: 0.06 µg/mL (≈ 0.0472 µM) | MIC [23]: 0.06 µg/mL (≈ 0.0472 µM) | MIC [24]: 0.12 µg/mL (≈ 0.0945 µM) | MIC [25]: 0.25 µg/mL (≈ 0.197 µM) | MIC [26]: 0.5 µg/mL (≈ 0.394 µM) | MIC [27]: 0.5 µg/mL (≈ 0.394 µM) | MIC [28]: 0.5 µg/mL (≈ 0.394 µM) | MIC [29]: 0.5 µg/mL (≈ 0.394 µM) | MIC [30]: 1 µg/mL (≈ 0.787 µM) | MIC [31]: 0.12 µg/mL (≈ 0.0945 µM) | MIC [32]: 0.25 µg/mL (≈ 0.197 µM) | MIC [33]: 0.25 µg/mL (≈ 0.197 µM) | MIC [34]: 1 µg/mL (≈ 0.787 µM) | AUC(0-t) at 24 h [35]: 1400 µg·h/mL | AUC(0-t) at 24 h [36]: 520 µg·h/mL
